Data from ChEMBL document CHEMBL3774339, “Exploring Selective Inhibition of the First Bromodomain of the Human Bromodomain and Extra-terminal Domain (BET) Proteins” (J Med Chem, 2016).

What was measured:
[1] = target: Bromodomain testis-specific protein (Homo sapiens, UniProt Q58F21); experiment: Inhibition of GST-tagged human BRDT bromodomain1 using H4KAc 5/8/12/16 peptide as substrate incubated overnight by HTRF assay
[2] = target: T1, ATPase family AAA domain-containing protein 2 (Homo sapiens, UniProt Q6PL18); experiment: Inhibition of GST-tagged human ATAD2 using H4KAc 5/8/12/16 peptide as substrate incubated overnight by HTRF assay
T1 sequence (Q6PL18 whole entry): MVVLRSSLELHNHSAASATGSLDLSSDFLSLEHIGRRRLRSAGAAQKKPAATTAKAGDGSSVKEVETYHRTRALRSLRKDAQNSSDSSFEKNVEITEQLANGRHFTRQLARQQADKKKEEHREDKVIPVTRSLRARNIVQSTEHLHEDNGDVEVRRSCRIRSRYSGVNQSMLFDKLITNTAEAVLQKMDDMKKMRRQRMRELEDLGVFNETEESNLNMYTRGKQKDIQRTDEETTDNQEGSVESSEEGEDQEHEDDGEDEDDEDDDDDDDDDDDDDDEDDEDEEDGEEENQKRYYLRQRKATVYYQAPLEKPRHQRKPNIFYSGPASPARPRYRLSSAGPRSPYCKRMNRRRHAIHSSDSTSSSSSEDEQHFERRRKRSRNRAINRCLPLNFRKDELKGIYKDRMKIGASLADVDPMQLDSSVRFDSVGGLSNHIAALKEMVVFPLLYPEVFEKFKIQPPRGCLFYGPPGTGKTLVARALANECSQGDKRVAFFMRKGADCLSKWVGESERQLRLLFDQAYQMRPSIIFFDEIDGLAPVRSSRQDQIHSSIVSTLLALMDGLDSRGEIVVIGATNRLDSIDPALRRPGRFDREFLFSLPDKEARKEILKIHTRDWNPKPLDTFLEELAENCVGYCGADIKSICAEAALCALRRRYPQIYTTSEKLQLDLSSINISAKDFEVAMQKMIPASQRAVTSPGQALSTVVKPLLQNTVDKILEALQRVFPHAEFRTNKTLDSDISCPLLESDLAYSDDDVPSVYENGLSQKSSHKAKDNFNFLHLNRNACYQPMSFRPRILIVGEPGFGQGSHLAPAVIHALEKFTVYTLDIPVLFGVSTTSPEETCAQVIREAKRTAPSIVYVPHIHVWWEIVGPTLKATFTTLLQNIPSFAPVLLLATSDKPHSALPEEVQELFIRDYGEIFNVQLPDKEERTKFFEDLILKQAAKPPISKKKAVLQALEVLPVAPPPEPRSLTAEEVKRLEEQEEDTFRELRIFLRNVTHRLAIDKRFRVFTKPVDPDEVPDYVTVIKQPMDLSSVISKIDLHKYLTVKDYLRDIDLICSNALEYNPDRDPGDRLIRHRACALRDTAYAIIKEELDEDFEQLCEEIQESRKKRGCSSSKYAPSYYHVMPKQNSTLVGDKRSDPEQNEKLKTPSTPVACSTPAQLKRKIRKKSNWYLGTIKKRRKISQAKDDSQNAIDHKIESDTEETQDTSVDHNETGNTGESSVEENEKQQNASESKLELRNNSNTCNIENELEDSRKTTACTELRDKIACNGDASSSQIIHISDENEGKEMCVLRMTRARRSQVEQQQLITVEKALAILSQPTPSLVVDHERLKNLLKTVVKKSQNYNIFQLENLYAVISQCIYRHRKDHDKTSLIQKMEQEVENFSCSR

[3] = species on record: Homo sapiens; experiment: Selectivity ratio of IC50 for GST-tagged human BRD3 bromodomain1 to IC50 for GST-tagged human BRD4 bromodomain1
[4] = system: Jurkat; experiment: Antiproliferative activity against human Jurkat cells after 72 hrs by Cell Titer-Glo luminescence assay; assay type: functional, cell-based
Outline: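 Jurkat cell viability read across a range of compound concentrations after 72 h incubation at 37 °C. EC50 taken from the dose–response.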

[5] = system: Jurkat; experiment: Downregulation of c-Myc in human Jurkat cells assessed as expression level at 1 uM after 24 hrs by Western blot analysis; assay type: functional
Outline: (§1)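 Jurkat cells exposed to different compound concentrations in 0.5% DMSO for 24 h. c-Myc detected on blots loaded with 50 μg protein.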

[6] = system: Jurkat; experiment: Downregulation of c-Myc in human Jurkat cells assessed as expression level at 10 uM after 24 hrs by Western blot analysis; assay type: functional; outline: as §1
[7] = system: Jurkat; experiment: Downregulation of c-Myc in human Jurkat cells assessed as expression level at 50 uM after 24 hrs by Western blot analysis; assay type: functional; outline: as §1
[8] = system: Jurkat; experiment: Downregulation of c-Myc in human Jurkat cells assessed as expression level after 24 hrs by Western blot analysis; assay type: functional, cell-based; outline: as §1
[9] = species on record: Homo sapiens; experiment: Selectivity ratio of IC50 for GST-tagged human BRD2 bromodomain1 to IC50 for GST-tagged human BRD4 bromodomain1
[10] = species on record: Homo sapiens; experiment: Selectivity ratio of IC50 for GST-tagged human BRDT bromodomain1 to IC50 for GST-tagged human BRD4 bromodomain1
[11] = target: Bromodomain-containing protein 4 (Homo sapiens, UniProt O60885); experiment: Inhibition of GST-tagged human BRD4 bromodomain1 using H4KAc 5/8/12/16 peptide as substrate incubated overnight by HTRF assay
[12] = target: Bromodomain-containing protein 3 (Homo sapiens, UniProt Q15059); experiment: Inhibition of human BRD3 bromodomain2 using H4KAc 5/8/12/16 peptide as substrate incubated overnight by HTRF assay
Sequence of Bromodomain-containing protein 3 (Q15059 whole entry): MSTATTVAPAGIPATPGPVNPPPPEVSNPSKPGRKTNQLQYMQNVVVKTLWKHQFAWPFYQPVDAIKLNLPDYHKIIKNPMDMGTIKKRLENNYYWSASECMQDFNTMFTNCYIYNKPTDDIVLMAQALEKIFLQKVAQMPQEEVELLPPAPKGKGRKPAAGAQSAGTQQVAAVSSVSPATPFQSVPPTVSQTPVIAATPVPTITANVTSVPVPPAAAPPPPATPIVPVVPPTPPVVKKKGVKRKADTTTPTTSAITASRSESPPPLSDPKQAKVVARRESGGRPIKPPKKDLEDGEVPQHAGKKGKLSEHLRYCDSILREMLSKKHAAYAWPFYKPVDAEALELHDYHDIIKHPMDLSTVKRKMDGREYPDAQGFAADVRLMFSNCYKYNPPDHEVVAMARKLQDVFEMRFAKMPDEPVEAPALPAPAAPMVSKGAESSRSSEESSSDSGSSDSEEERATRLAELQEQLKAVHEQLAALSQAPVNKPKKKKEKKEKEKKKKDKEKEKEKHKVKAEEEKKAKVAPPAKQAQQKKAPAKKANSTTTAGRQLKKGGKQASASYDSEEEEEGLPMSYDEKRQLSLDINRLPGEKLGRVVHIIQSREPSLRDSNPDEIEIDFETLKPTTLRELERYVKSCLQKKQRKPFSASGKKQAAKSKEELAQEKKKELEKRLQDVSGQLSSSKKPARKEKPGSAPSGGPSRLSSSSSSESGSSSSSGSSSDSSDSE

Compound: CCCCc1c(C)nc2nc(SCc3nc4c(c(=O)[nH]c(=O)n4CCCC)n3CC)nn2c1C
- IC50 [1]: > 100 µM
- IC50 [2]: > 100 µM
- Ratio IC50 [3]: > 10
- Activity [4]: Dose-dependent effect
- EC50 [4]: 27 µM
- Activity [5]: 62%
- Activity [6]: 98%
- Activity [7]: 3%
- Activity [8]: Dose-dependent effect
- Ratio IC50 [9]: > 10
- Ratio IC50 [10]: > 10

Compound: CCCCn1c(=O)[nH]c(=O)c2c1nc(CSc1n[nH]c(N)n1)n2CC
- IC50 [11]: > 50 µM

Compound: CCn1cnc2c1c(=O)[nH]c(=O)n2Cc1ccc(Cl)cc1
- IC50 [12]: 1.8 µM

Compound: CCn1c(CSc2n[nH]c(N)n2)nc2c1c(=O)[nH]c(=O)n2Cc1ccc(Cl)cc1
- IC50 [1]: > 100 µM
